# Measurements taken from ChEMBL document CHEMBL4627381, “Licochalcone A Selectively Resensitizes ABCG2-Overexpressing Multidrug-Resistant Cancer Cells to Chemotherapeutic Drugs” (J Nat Prod, 2020).
# Active and inactive are the calls of the source. The calls are words filed in the database; no cut-off is given here.
# Tests used:
# [1] = biological target: T1, Broad substrate specificity ATP-binding cassette transporter ABCG2 (Homo sapiens, UniProt Q9UNQ0); experiment: Reversal of human ABCG2-mediated multidrug resistance in HEK293/R482 cells assessed as fold change in mitoxantrone IC50 at 2 uM after 72 hrs by CCK8 assay relative to mitoxantrone IC50; format: cell-based
# T1 sequence (Q9UNQ0 whole entry): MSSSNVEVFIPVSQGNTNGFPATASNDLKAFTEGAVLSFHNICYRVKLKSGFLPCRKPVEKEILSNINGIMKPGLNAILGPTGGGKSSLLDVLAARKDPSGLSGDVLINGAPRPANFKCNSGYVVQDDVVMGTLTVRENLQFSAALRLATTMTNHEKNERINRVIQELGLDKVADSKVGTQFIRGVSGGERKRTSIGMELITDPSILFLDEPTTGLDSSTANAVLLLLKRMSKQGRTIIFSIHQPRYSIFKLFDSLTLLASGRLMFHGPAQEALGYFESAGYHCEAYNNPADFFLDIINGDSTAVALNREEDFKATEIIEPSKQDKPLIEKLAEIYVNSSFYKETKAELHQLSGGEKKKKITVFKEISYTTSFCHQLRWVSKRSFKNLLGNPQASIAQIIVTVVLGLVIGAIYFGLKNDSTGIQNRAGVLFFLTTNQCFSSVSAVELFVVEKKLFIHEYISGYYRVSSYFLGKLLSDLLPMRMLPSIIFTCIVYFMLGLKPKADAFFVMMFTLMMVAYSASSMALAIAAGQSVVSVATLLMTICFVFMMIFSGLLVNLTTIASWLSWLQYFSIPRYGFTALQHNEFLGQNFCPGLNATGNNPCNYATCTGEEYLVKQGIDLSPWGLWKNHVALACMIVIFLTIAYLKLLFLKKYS
# In short: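 Cells were seeded at 5000/well for 24 h, then given colchicine, etoposide, mitoxantrone or topotecan ± non-toxic modulator (0.5–3.0 μM) for 72 h, with DMSO up to 0.5%. IC50 came from fitted curves (mean ± SD, three experiments). Fold-reversal = IC50 without modulator ÷ IC50 with modulator.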
# S1-M1-80 = experiment: Induction of apoptosis in human S1-M1-80 cells harboring ABCG2 (unknown origin) assessed as viable cells at 10 uM incubated for 48 hrs by annexin V/propidium iodide staining based flow cytometry (reference value: 93.9%); format: functional; details: S1-M1-80, 48 h, read-out: Activity
# S1 = experiment: Induction of apoptosis in human S1 cells assessed as early apoptotic cells at 10 uM incubated for 48 hrs in presence of topotecan by annexin V/propidium iodide staining based flow cytometry (reference value: 2%); format: functional
# In short: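 S1 cells were exposed for 48 h to DMSO, 10 μM compound, 5 μM topotecan, or 5 μM topotecan plus 10 μM compound. They were then stained with 1.25 μg/mL annexin V–FITC and 0.1 mg/mL PI for 15 min at room temperature. 10000 cells per sample were analysed by flow cytometry; three independent experiments.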
# Homo sapiens = species: Homo sapiens; experiment: Downregulation of ABCG2 expression in human NCI-H460/MX20 cells at 0.5 to 3 uM incubated for 72 hrs by Western blot analysis; format: functional, cell-based
# In short: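 S1-M1–80 and H460-MX20 cells were treated with 0.5–3.0 μM or DMSO vehicle for 72 h, then run on SDS-PAGE and immunoblotted with BXP-21 (1:15000) for ABCG2. α-Tubulin (1:100000) served as loading control, with HRP goat anti-mouse secondary. Bands were quantified as mean ± SEM of three independent experiments.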
# [2] = biological target: T1, Broad substrate specificity ATP-binding cassette transporter ABCG2; experiment: Inhibition of ABCG2 (unknown origin)-mediated pheophorbide A efflux in human S1 cells incubated for 1 hr by FACScan flow cytometry; format: cell-based; details: s1, 1 h
# In short: (§1)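 Cells held drug-free 7 days. 3 × 10^5 cells were suspended in IMDM with 5% FCS and loaded with pheophorbide A (ex 395/em 670 nm) for 1 h, with or without LCA (20 μM for single-concentration accumulation) or Ko143 3 μM as reference. Read immediately by flow cytometry. Efflux inhibition was run over a concentration range; mean ± SD of three experiments.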
# NCI-H460 = experiment: Induction of pheophorbide A accumulation in human H460 cells at 20 uM incubated for 1 hr by FACScan flow cytometry; format: functional, cell-based; in short: as §1
# HEK293 [3] = experiment: Induction of Calcein-AM accumulation in HEK293 cells at 20 uM incubated for 10 mins by FACScan flow cytometry; format: cell-based; details: human, hek293, 10 min
# In short: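 Parental HEK293 cells (3 × 10^5) were resuspended in IMDM with 5% FCS and given calcein-AM with or without 20 μM modulator for 10 min. Intracellular calcein (ex 485/em 535 nm) was measured by flow cytometry; at least three independent experiments.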
# HEK293 [4] = experiment: Cytotoxicity against HEK293 cells overexpressing human ABCG2 after 72 hrs by CCK8 assay; format: ADME, cell-based; details: HEK293, 72 h
# In short: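 Cells seeded at 5000/well, allowed 24 h, then exposed to a concentration series for 72 h at 37 °C in DMSO vehicle (up to 0.5% v/v). HEK293 lines were read with CCK-8 and cancer lines with MTT. IC50 was taken from fitted dose-response curves over at least three independent experiments. Lines were kept drug-free for 7 days before assay.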
# [5] = biological target: T1, Broad substrate specificity ATP-binding cassette transporter ABCG2; experiment: Reversal of ABCG2 (unknown origin)-mediated multidrug resistance in human S1-M1-80 cells assessed as fold-change in topotecan IC50 at 2 uM after 72 hrs by MTT assay relative to topotecan IC50; format: cell-based; details: s1-m1-80, 72 h
# In short: (§2)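 MTT readout in S1-M1-80 colon cancer cells (mitoxantrone-selected, held in 80 μM mitoxantrone, then drug-free 7 days before assay). Cells were seeded at 5000/well for 24 h, then given increasing mitoxantrone or topotecan with DMSO or non-toxic modulator for 72 h at 37 °C. IC50 came from fitted dose-response curves (at least three independent experiments). Fold-reversal = IC50 without modulator ÷ IC50 with modulator.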
# [6] = biological target: T1, Broad substrate specificity ATP-binding cassette transporter ABCG2; experiment: Reversal of ABCG2 (unknown origin)-mediated multidrug resistance in human S1-M1-80 cells assessed as fold-change in topotecan IC50 at 1 uM after 72 hrs by MTT assay relative to topotecan IC50; format: cell-based; details: s1-m1-80, 72 h; in short: as §2
# [7] = biological target: T1, Broad substrate specificity ATP-binding cassette transporter ABCG2; experiment: Reversal of ABCG2 (unknown origin)-mediated multidrug resistance in human S1-M1-80 cells assessed as fold-change in topotecan IC50 at 0.5 uM after 72 hrs by MTT assay relative to topotecan IC50; format: cell-based; details: s1-m1-80, 72 h; in short: as §2
# HEK293 [8] = experiment: Effect on mitoxantrone-induced cytotoxicity against HEK293 cells assessed as fold change in mitoxantrone IC50 at 1 uM after 72 hrs by CCK8 assay relative to mitoxantrone IC50; format: cell-based; details: human, hek293, 72 h
# In short: (§3)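 Reversal assay in parental pcDNA-HEK293 and transfected HEK293 lines (ABCB1 for colchicine, ABCC1 for etoposide, ABCG2 for mitoxantrone/topotecan). Substrate drug series was given with or without nontoxic modulator (0.5, 1.0, 2.0 or 3.0 μM) for 72 h, with a CCK-8 read-out. Fold-reversal is substrate IC50 without modulator divided by IC50 with modulator. Three independent experiments.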
# HEK293 [9] = experiment: Effect on etoposide-induced cytotoxicity against HEK293 cells assessed as fold change in etoposide IC50 at 0.5 uM after 72 hrs by CCK8 assay relative to etoposide IC50; format: cell-based; details: human, hek293, 72 h; in short: as §3
smiles,measurement,setting,value
C=CC(C)(C)c1cc(/C=C/C(=O)c2ccc(O)cc2)c(OC)cc1O [LICOAGROCHACONE A],fold change (FC),[1],6.5
same,viability at 10 µM,S1-M1-80,94.4%
same,Activity,S1,30.3%
same,Activity,Homo sapiens,inactive
same,inhibition (INH),[2],Dose-dependent effect
same,Activity,NCI-H460,inactive
same,Activity,HEK293 [3],Non-Toxic
same,IC50,HEK293 [4],10 to 50 µM
same,fold change (FC),[5],24.7
same,fold change (FC),[6],16.6
same,fold change (FC),[7],9.8
same,fold change (FC),HEK293 [8],1
same,fold change (FC),HEK293 [9],0.7
